Test results from ChEMBL document CHEMBL3351557, “Discovery of Potent and Simplified Piperidinone-Based Inhibitors of the MDM2-p53 Interaction” (ACS Med Chem Lett, 2014).
Calls of active or inactive are those of the source. The calls are words filed in the database; no cut-off is given here.

Columns and labels:
[1] = Half life in rat at 0.5 mg/kg, iv; format: ADME, organism-based; set-up: dose 0.5 mg/kg, route intravenous; settings: in vivo
[2] = test system: SJSA-1; test: Antiproliferative activity against human SJSA1 cells after 3 days by EdU incorporation-based HCS assay in presence of 10% human serum; format: functional, cell-based; settings: SJSA-1, 72 h
[3] = Clearance in rat at 0.5 mg/kg, iv; format: ADME, organism-based; set-up: dose 0.5 mg/kg, route intravenous; settings: in vivo
[4] = molecular target: T1, Tumour suppressor p53/oncoprotein Mdm2 (Homo sapiens, UniProt Q00987); test: Inhibition of human MDM2 (1-188 aa) -p53 (1-83 aa) interaction expressed in Escherichia coli after 18 hrs by HTRF assay in presence of 15% human serum
T1 sequence (P04637 whole entry, the tested form may be a part): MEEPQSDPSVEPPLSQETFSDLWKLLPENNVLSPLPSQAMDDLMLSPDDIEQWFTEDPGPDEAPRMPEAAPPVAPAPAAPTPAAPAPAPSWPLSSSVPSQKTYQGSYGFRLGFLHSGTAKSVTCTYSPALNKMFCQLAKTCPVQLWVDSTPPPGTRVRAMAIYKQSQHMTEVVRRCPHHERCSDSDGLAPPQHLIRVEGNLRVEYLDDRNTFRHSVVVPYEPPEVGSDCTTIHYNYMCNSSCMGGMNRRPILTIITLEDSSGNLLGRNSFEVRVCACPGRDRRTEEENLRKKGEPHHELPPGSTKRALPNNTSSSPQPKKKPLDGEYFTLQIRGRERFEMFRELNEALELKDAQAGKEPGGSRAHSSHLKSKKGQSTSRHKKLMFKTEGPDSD
T1 sequence (Q00987 whole entry, the tested form may be a part): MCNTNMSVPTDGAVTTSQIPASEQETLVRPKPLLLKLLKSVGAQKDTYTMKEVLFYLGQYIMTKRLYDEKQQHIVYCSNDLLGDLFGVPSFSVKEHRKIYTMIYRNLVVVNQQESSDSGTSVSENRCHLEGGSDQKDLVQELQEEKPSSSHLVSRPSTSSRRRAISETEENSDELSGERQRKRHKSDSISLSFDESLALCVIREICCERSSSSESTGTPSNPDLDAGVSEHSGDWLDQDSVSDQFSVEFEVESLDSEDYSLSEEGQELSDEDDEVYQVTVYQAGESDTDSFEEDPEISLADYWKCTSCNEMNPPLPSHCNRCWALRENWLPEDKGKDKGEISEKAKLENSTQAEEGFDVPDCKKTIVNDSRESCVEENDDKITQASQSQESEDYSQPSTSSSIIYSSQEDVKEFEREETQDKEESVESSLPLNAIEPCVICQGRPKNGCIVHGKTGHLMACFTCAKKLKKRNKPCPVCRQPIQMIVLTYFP

[5] = molecular target: T1, Tumour suppressor p53/oncoprotein Mdm2; test: Inhibition of human MDM2 (1-188 aa) -p53 (1-83 aa) interaction expressed in Escherichia coli after 18 hrs by HTRF assay
[6] = Clearance in rat at 0.5 mg/kg, iv; settings: in vivo
[7] = test system: Mus musculus; test: Toxicity in human SJSA1 cells xenografted athymic nude mouse assessed as body weight loss at 200 mg/kg, po qd administered 2 weeks post implantation; format: organism-based, SJSA-1; set-up: dose 200 mg/kg, route oral; settings: in vivo, 336 h
In short: (§1)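 Female athymic nude mice were implanted subcutaneously with 5 × 10⁶ SJSA-1 cells. Oral gavage of vehicle or compound (50, 100 or 200 mg/kg QD; 50 or 100 mg/kg BID) began on day 14, when tumours were about 200 mm³. There were 10 mice per group, and tumours were measured twice weekly.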

[8] = test system: SJSA-1; test: Increase in p21 mRNA expression in tumor of human SJSA1 cells xenografted athymic nude mouse at 50 to 200 mg/kg, po administered as single dose 2 weeks post implantation relative to vehicle-treated control; format: functional, organism-based
In short: (§2)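 SJSA-1 osteosarcoma cells were implanted in mice 2 weeks before a single oral dose (100 or 200 mg/kg in one study; 50, 100 or 200 mg/kg in another). Tumour p21 mRNA, a p53 transcriptional target, was measured at several times after dosing and expressed relative to vehicle-treated controls.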

[9] = Oral bioavailability in rat at 2 mg/kg; format: ADME, organism-based; settings: in vivo
[10] = test system: SJSA-1; test: Increase in p21 mRNA expression in tumor of human SJSA1 cells xenografted athymic nude mouse at 100 mg/kg, po as single dose administered 2 weeks post implantation measured 4 hrs post dose relative to vehicle-treated control; format: functional, organism-based; set-up: dose 100 mg/kg; in short: as §2
[11] = Intrinsic clearance in rat hepatocytes assessed per million cells; format: ADME, cell-based, Hepatocyte; settings: read-out: CLH
[12] = test system: SJSA-1; test: Increase in p21 mRNA expression in tumor of human SJSA1 cells xenografted athymic nude mouse compound administered as single oral dose 2 weeks post implantation measured 4 to 8 hrs post dose relative to vehicle-treated control; format: functional; in short: as §2
[13] = Clearance in mouse at 1 mg/kg, iv; format: ADME, organism-based; set-up: dose 1 mg/kg, route intravenous; settings: in vivo
[14] = Oral bioavailability in mouse at 5 mg/kg; format: ADME, organism-based; settings: in vivo
[15] = test system: SJSA-1; test: Antitumor activity against human SJSA1 cells xenografted in athymic nude mouse assessed as tumor growth inhibition at 50 mg/kg, po bid administered 2 weeks post implantation relative to vehicle-treated control; settings: SJSA-1, po, 336 h, read-out: TGI
[16] = test system: SJSA-1; test: Antitumor activity against human SJSA1 cells xenografted in athymic nude mouse assessed as tumor growth inhibition at 100 mg/kg, po qd administered 2 weeks post implantation relative to vehicle-treated control; settings: SJSA-1, po, 336 h, read-out: TGI
[17] = test system: Mus musculus; test: Toxicity in human SJSA1 cells xenografted athymic nude mouse assessed as body weight loss at 100 mg/kg, po bid administered 2 weeks post implantation; format: organism-based, SJSA-1; set-up: dose 100 mg/kg, route oral; settings: in vivo, 336 h; in short: as §1
[18] = Half life in mouse; format: ADME, organism-based; settings: in vivo
[19] = Clearance in mouse; format: ADME, organism-based; settings: in vivo
[20] = Bioavailability in rat at 0.5 mg/kg, iv; format: ADME, organism-based; settings: in vivo
[21] = Intrinsic clearance in human hepatocytes assessed per million cells; format: ADME, cell-based, Hepatocyte; settings: read-out: CLH

Structure (SMILES)	IC50 [2] [nM]	clearance [3] [mL/min/kg]	IC50 [4] [nM]	IC50 [5] [nM]	further results
CCC[C@@H](c1ccccn1)N1C(=O)[C@@](C)(CC(=O)O)C[C@H](c2cccc(Cl)c2)[C@H]1c1ccc(Cl)cc1	990	3.33	–	–	half-life [1]: 6.9 h
CC[C@@H]([C@@H]1CCCO1)N1C(=O)[C@@](C)(CC(=O)O)C[C@H](c2cccc(Cl)c2)[C@H]1c1ccc(Cl)cc1	123	–	–	–	–
CC[C@@H](c1cccc(C)n1)N1C(=O)[C@@](C)(CC(=O)O)C[C@H](c2cccc(Cl)c2)[C@H]1c1ccc(Cl)cc1	280	15.5	–	–	–
CC[C@@H](c1ccc(C)cn1)N1C(=O)[C@@](C)(CC(=O)O)CC(c2cccc(Cl)c2)[C@H]1c1ccc(Cl)cc1 (single isomer, unassigned)	900	–	123	7	–
CC[C@@H](c1ncccc1C)N1C(=O)[C@@](C)(CC(=O)O)C[C@H](c2cccc(Cl)c2)[C@H]1c1ccc(Cl)cc1	310	–	183	5	–
CC[C@@H](c1cnco1)N1C(=O)[C@@](C)(CC(=O)O)C[C@H](c2cccc(Cl)c2)[C@H]1c1ccc(Cl)cc1	840	–	36	8	–
CC(C)N1C(=O)[C@@](C)(CC(=O)O)C[C@H](c2cccc(Cl)c2)[C@H]1c1ccc(Cl)cc1	380	17.3	–	–	clearance [6]: 17.3 mL/min/kg; Activity [7]: Toxic; Activity [8]: Active; bioavailability [9]: 48%; Activity [10]: Active; hepatocyte CLint [11]: 8.5 µL/min/1e6 cells; Activity [12]: Active; clearance [13]: 17.2 mL/min/kg; bioavailability [14]: 32%; inhibition in vivo at 50 mg/kg [15]: 82%; inhibition in vivo at 100 mg/kg [16]: 96%; Activity [17]: Toxic
CCC(CC)N1C(=O)[C@@](C)(CC(=O)O)C[C@H](c2cccc(Cl)c2)[C@H]1c1ccc(Cl)cc1	–	7.5	–	–	clearance [6]: 7.5 mL/min/kg; Activity ([8]; TDE = time-dependent effect): tde; bioavailability [9]: 38%; hepatocyte CLint [11]: 18.8 µL/min/1e6 cells; Activity [12]: Dose-dependent effect; clearance [13]: 16.5 mL/min/kg; bioavailability [14]: 42%
CC[C@@H](c1cc(C)ccn1)N1C(=O)[C@@](C)(CC(=O)O)C[C@H](c2cccc(Cl)c2)[C@H]1c1ccc(Cl)cc1	890	–	60	6	–
CC(C)[C@@H](c1ccccn1)N1C(=O)[C@@](C)(CC(=O)O)C[C@H](c2cccc(Cl)c2)[C@H]1c1ccc(Cl)cc1	290	–	–	–	–
CC[C@@H](c1ccncc1)N1C(=O)[C@@](C)(CC(=O)O)C[C@H](c2cccc(Cl)c2)[C@H]1c1ccc(Cl)cc1	460	–	–	–	–
C[C@]1(CC(=O)O)C[C@H](c2cccc(Cl)c2)[C@@H](c2ccc(Cl)cc2)N(c2ccccn2)C1=O	–	36	122	13	–
C[C@]1(CC(=O)O)C[C@H](c2cccc(Cl)c2)[C@@H](c2ccc(Cl)cc2)N(c2ccccc2)C1=O	–	40.8	55	4	–
CC[C@@H](c1ccccn1)N1C(=O)[C@@](C)(CC(=O)O)CC(c2cccc(Cl)c2)[C@H]1c1ccc(Cl)cc1 (single isomer, unassigned)	430	–	–	–	half-life [1]: 3.5 h; hepatocyte CLint [11]: 13 µL/min/1e6 cells; half-life [18]: 1.9 h; clearance [19]: 51.7 mL/min/kg; bioavailability [20]: 79%; hepatocyte CLint [21]: 7 µL/min/1e6 cells
CC[C@@H]([C@H](C)OC)N1C(=O)[C@@](C)(CC(=O)O)C[C@H](c2cccc(Cl)c2)[C@H]1c1ccc(Cl)cc1	143	–	–	–	–
CC[C@@H](c1cccc(C2CC2)n1)N1C(=O)[C@@](C)(CC(=O)O)CC(c2cccc(Cl)c2)[C@H]1c1ccc(Cl)cc1 (single isomer, unassigned)	1820	–	–	–	–
CC[C@@H](c1ncccn1)N1C(=O)[C@@](C)(CC(=O)O)C[C@H](c2cccc(Cl)c2)[C@H]1c1ccc(Cl)cc1	420	–	–	–	–
C[C@@H](c1ccccn1)N1C(=O)[C@@](C)(CC(=O)O)C[C@H](c2cccc(Cl)c2)[C@H]1c1ccc(Cl)cc1	420	–	62	10	–
CC[C@@H](c1cccc(Cl)n1)N1C(=O)[C@@](C)(CC(=O)O)C[C@H](c2cccc(Cl)c2)[C@H]1c1ccc(Cl)cc1	210	20	–	–	–
